In article PMC6955635 (Drug Design, Development and Therapy, 2020):

Tests used:
healthy males [1] = assay: Clinical laboratory tests; assay type: in vivo, human; conditions: all AM doses, single- and multiple-dose studies
healthy males [2] = assay: Adverse events, single-dose administration study; assay type: in vivo, human; conditions: single 12-h iv infusion, n = 6, number of subjects (%)
In short: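 Randomized, double-blind, dose-escalation study in healthy Japanese men: 8 per group, 1:3 placebo (D-mannitol) versus test compound at 3, 9 or 15 ng/kg/min. Single continuous IV infusion over 12 h (±30 min), hospitalized from the day before to the day after. Each escalation followed safety review of the next-day results. AEs were monitored throughout, plus vital signs, labs, physical exams and 12-lead ECG at set times. Monitor ECG ran to 24 h post-dose.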

[3] = system: normotensive and hypertensive patients; conditions: 30 ng/kg/min, after 90 min of intravenous infusion; cited from earlier work
[4] = Pharmacokinetics, plasma AM, multiple-dose administration study; assay type: in vivo, human; conditions: for half-life: T1/2 (terminal plasma elimination half-life), Phoenix WinNonlin; for half-life / Tmax: multiple administration, 8-h iv infusion 15 ng/kg/min per day for 7 days, mean ± SD; for Tmax: Tmax (time to maximum measured plasma concentration)
[5] = Pharmacokinetics, plasma AM, single-dose administration study; assay type: in vivo, human; conditions: for AUC(0-t) / Cmax / Tmax / half-life: male, human, plasma, iv
healthy males [6] = assay: Adverse events, multiple-dose administration study; assay type: in vivo, human
[7] = male, human, plasma, iv, 15 ng/kg/min, Day 1
[8] = male, human, plasma, iv, 15 ng/kg/min, Day 7

Structure (SMILES): CC[C@H](C)[C@H](NC(=O)[C@H](CCC(N)=O)NC(=O)[C@H](Cc1c[nH]cn1)NC(=O)[C@H](C)NC(=O)[C@H](CC(C)C)NC(=O)[C@H](CCCCN)NC(=O)[C@H](CCC(N)=O)NC(=O)[C@@H](NC(=O)[C@@H](NC(=O)[C@@H]1CSSC[C@H](NC(=O)CNC(=O)[C@H](Cc2ccccc2)NC(=O)[C@H](CO)NC(=O)[C@H](CCCNC(=N)N)NC(=O)[C@H](CC(C)C)NC(=O)CNC(=O)[C@H](CCC(N)=O)NC(=O)[C@H](Cc2ccccc2)NC(=O)[C@H](CC(N)=O)NC(=O)[C@H](CC(N)=O)NC(=O)[C@H](CCSC)NC(=O)[C@H](CO)NC(=O)[C@H](CCC(N)=O)NC(=O)[C@H](CCCNC(=N)N)NC(=O)[C@@H](N)Cc2ccc(O)cc2)C(=O)N[C@@H](CCCNC(=N)N)C(=O)N[C@@H](Cc2ccccc2)C(=O)NCC(=O)N[C@@H]([C@@H](C)O)C(=O)N1)[C@@H](C)O)C(C)C)C(=O)N[C@@H](Cc1ccc(O)cc1)C(=O)N[C@@H](CCC(N)=O)C(=O)N[C@@H](Cc1ccccc1)C(=O)N[C@H](C(=O)N[C@@H](CC(=O)O)C(=O)N[C@@H](CCCCN)C(=O)N[C@@H](CC(=O)O)C(=O)N[C@@H](CCCCN)C(=O)N[C@@H](CC(=O)O)C(=O)N[C@@H](CC(N)=O)C(=O)N[C@H](C(=O)N[C@@H](C)C(=O)N1CCC[C@H]1C(=O)N[C@@H](CCCNC(=N)N)C(=O)N[C@@H](CO)C(=O)N[C@@H](CCCCN)C(=O)N[C@H](C(=O)N[C@@H](CO)C(=O)N1CCC[C@H]1C(=O)N[C@@H](CCC(N)=O)C(=O)NCC(=O)N[C@@H](Cc1ccc(O)cc1)C(N)=O)[C@@H](C)CC)C(C)C)[C@@H](C)O [Adrenomedullin]
- Changes in clinical laboratory test values (healthy males [1]): no changes due to the direct effect of AM
- Any adverse event (healthy males [2]; high dose 15 ng/kg/min): 2(33.3%)
- Deaths (healthy males [2]; high dose 15 ng/kg/min): 0
- Diarrhea (gastrointestinal disorders) (healthy males [2]; high dose 15 ng/kg/min): 0
- Headache (nervous system disorders) (healthy males [2]; high dose 15 ng/kg/min): 1(16.7%)
- Palpitations (cardiac disorders) (healthy males [2]; high dose 15 ng/kg/min): 0
- Serious adverse events (healthy males [2]; high dose 15 ng/kg/min): 0
- Severe adverse events (healthy males [2]; high dose 15 ng/kg/min): 0
- Treatment-related adverse events (healthy males [2]; high dose 15 ng/kg/min): 2(33.3%)
- Wenckebach type atrioventricular block (cardiac disorders) (healthy males [2]; high dose 15 ng/kg/min): 1(16.7%)
- Any adverse event (healthy males [2]; low dose 3 ng/kg/min): 0
- Deaths (healthy males [2]; low dose 3 ng/kg/min): 0
- Diarrhea (gastrointestinal disorders) (healthy males [2]; low dose 3 ng/kg/min): 0
- Headache (nervous system disorders) (healthy males [2]; low dose 3 ng/kg/min): 0
- Palpitations (cardiac disorders) (healthy males [2]; low dose 3 ng/kg/min): 0
- Serious adverse events (healthy males [2]; low dose 3 ng/kg/min): 0
- Severe adverse events (healthy males [2]; low dose 3 ng/kg/min): 0
- Treatment-related adverse events (healthy males [2]; low dose 3 ng/kg/min): 0
- Wenckebach type atrioventricular block (cardiac disorders) (healthy males [2]; low dose 3 ng/kg/min): 0
- Any adverse event (healthy males [2]; medium dose 9 ng/kg/min): 3(50.0%)
- Deaths (healthy males [2]; medium dose 9 ng/kg/min): 0
- Diarrhea (gastrointestinal disorders) (healthy males [2]; medium dose 9 ng/kg/min): 0
- Headache (nervous system disorders) (healthy males [2]; medium dose 9 ng/kg/min): 1(16.7%)
- Palpitations (cardiac disorders) (healthy males [2]; medium dose 9 ng/kg/min): 0
- Serious adverse events (healthy males [2]; medium dose 9 ng/kg/min): 0
- Severe adverse events (healthy males [2]; medium dose 9 ng/kg/min): 0
- Treatment-related adverse events (healthy males [2]; medium dose 9 ng/kg/min): 3(50.0%)
- Wenckebach type atrioventricular block (cardiac disorders) (healthy males [2]; medium dose 9 ng/kg/min): 2(33.3%)
- Effect on BP [3]: clear decrease in BP
- Accumulation of plasma AM ([4]; after the end of the 7-day AM administration, 15 ng/kg/min 8 h per day): accumulation was not observed
- Cmax ([4]; male, human, plasma, iv, 15 ng/kg/min): 0.0479 ± 0.0109 ng/mL
- half-life [4, 7]: 27 ± 39.6 min
- half-life [4, 8]: 10.2 ± 4.2 min
- Tmax [4, 7]: 7.2 ± 1.1 h
- Tmax [4, 8]: 6.8 ± 1.1 h
- Increase of Cmax compared to the basal concentration of AM ([5]; high-dose AM group (15 ng/kg/min), single 12-h iv infusion): sevenfold
- AUC(0-t) ([5]; 3 ng/kg/min): 0.163 ± 0.0212 ng·h/mL
- Cmax ([5]; 3 ng/kg/min): 0.01 ± 0.0011 ng/mL
- Tmax ([5]; 3 ng/kg/min): 9.3 ± 4.7 h
- half-life ([5]; 3 ng/kg/min): 62.4 ± 55.2 min
- AUC(0-t) ([5]; 9 ng/kg/min): 0.295 ± 0.0521 ng·h/mL
- Cmax ([5]; 9 ng/kg/min): 0.0255 ± 0.0037 ng/mL
- Tmax ([5]; 9 ng/kg/min): 10.7 ± 1.6 h
- half-life ([5]; 9 ng/kg/min): 18 ± 12 min
- AUC(0-t) ([5]; 15 ng/kg/min): 0.532 ± 0.0915 ng·h/mL
- Cmax ([5]; 15 ng/kg/min): 0.0504 ± 0.0093 ng/mL
- Tmax ([5]; 15 ng/kg/min): 10 ± 2.2 h
- half-life ([5]; 15 ng/kg/min): 13.8 ± 9 min
- ECG abnormalities, including monitor ECG (healthy males [6]; 15 ng/kg/min 8 h per day for 7 days): not reported
- Withdrawal from the study due to headache (healthy males [6]; AM 15 ng/kg/min group, n = 6): one withdrawal
